For orientation: IC50 means the concentration that inhibits the measured activity by half. Read a high IC50 as weaker potency.

Here are results for 15 molecules from ChEMBL document CHEMBL1146983, “The design and synthesis of human branched-chain amino acid aminotransferase inhibitors for treatment of neurodegenerative diseases” (Bioorg Med Chem Lett, 2006).

In this test the target is T1, Branched-chain-amino-acid aminotransferase, cytosolic (Homo sapiens, UniProt P54687).
T1 sequence (P54687 whole entry): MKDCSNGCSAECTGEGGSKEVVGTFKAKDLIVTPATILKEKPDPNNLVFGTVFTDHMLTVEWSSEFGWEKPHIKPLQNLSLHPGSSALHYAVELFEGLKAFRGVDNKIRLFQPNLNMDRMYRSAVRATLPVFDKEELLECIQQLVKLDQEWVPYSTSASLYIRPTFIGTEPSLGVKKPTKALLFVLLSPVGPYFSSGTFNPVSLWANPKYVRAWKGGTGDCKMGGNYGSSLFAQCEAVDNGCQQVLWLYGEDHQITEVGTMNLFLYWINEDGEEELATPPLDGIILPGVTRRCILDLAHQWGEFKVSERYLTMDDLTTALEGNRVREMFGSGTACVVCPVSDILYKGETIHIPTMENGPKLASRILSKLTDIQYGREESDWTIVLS
Briefly: Inhibition of human BCATc. Summed up: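 Recombinant hBCATc (E. coli-expressed, purified; 50-100 nM) coupled to saturating purified bovine liver GDH. Mix: 25 mM NaPi pH 7.8, 0.75 mM L-leucine, 0.5 mM α-ketoglutarate, 10 μM pyridoxal phosphate, 1 mM NAD+, 4 mM ADP, 2 mM DTT, 12.5 mM EDTA, 1% DMSO final. 37 °C; A340 read over 20 min. IC50 from 8 to 10 point curves.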

Bounds are passed on as bounds.

The molecule `O=C(NNS(=O)(=O)c1ccccc1)c1ccc2ncccc2c1` yielded an IC50 of 13.3 µM. This lies in the double-digit micromolar range. `O=C(NNS(=O)(=O)c1ccccc1Cl)c1cc2cc(Cl)ccc2o1` showed an IC50 of 5.7 µM. `COc1ccc2[nH]c(C(=O)NNS(=O)(=O)c3ccccc3)cc2c1` displayed an IC50 of 56.8 µM. Against the preceding molecule, the IC50 is about 10-fold higher. Then `O=C(NNS(=O)(=O)c1ccccc1)c1cc2ccccc2o1`, with 18.3 µM; and `O=C(NNS(=O)(=O)c1cccc(Cl)c1)c1cccc2c1oc1ccccc12`, with greater than 35 µM; and `O=C(NNS(=O)(=O)c1ccccc1)c1cc2ccccc2[nH]1`, with 36 µM. `Cc1cccc(S(=O)(=O)NNC(=O)c2cccc3c2oc2ccccc23)c1` gave an IC50 of 2.8 µM. This IC50 lies about 13-fold lower than the previous one. Then `O=C(NNS(=O)(=O)c1ccccc1)c1cc2cc(Br)ccc2o1`, with 2.5 µM; and `Cc1ccccc1S(=O)(=O)NNC(=O)c1cc2cc(Cl)ccc2[nH]1`, with 1.16 µM.

`O=C(NNS(=O)(=O)c1ccccc1)c1cc2cc(Br)ccc2[nH]1`: half-maximal inhibition (IC50) required 15 µM.

As for `O=C(NNS(=O)(=O)c1ccccc1)c1cnc2ccccc2c1`, the IC50 was 33.3 µM. With `O=C(NNS(=O)(=O)c1ccccc1)c1ccc2oc3ccccc3c2c1`, it took 2.35 µM to reach half-maximal inhibition (IC50).

Turning to `Cc1cccc(S(=O)(=O)NNC(=O)c2cc3cc(Cl)ccc3o2)c1`, the IC50 is 1.2 µM. The molecule `Cc1ccccc1S(=O)(=O)NNC(=O)c1ccc2oc3ccccc3c2c1` showed an IC50 of 3.2 µM. This IC50 is about 2.7-fold higher than that of the molecule before. `O=C(NNS(=O)(=O)c1ccccc1)c1cc2cc(Cl)ccc2o1` yielded an IC50 of 4.2 µM.
